Measurements published in ChEMBL document CHEMBL2021854, “2-Aminopyrimidine based 4-aminoquinoline anti-plasmodial agents. Synthesis, biological activity, structure-activity relationship and mode of action studies” (Eur J Med Chem, 2012).

Experiments:
[1] = (§1) Cytotoxicity against MDCK cells assessed as cell viability by colorimetric formazan-based MTS assay; design: species or system Canis lupus familiaris; conditions: dog, MDCK cells
How it was run: (§2)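 Cytotoxicity on MDCK cells; 50% cytotoxic concentration from cell viability measured by colorimetric formazan-based MTS assay.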

[2] = system: Respiratory syncytial virus; assay: Antiviral activity against Respiratory syncytial virus infected in human HeLa cells assessed as inhibition of virus-induced cytopathogenicity after 4 days; type: functional, organism-based; conditions: 96 h
How it was run: (§3)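 Confluent HEL, Vero or HeLa monolayers were inoculated with 100 CCID50 of virus in the presence of varying concentrations of compound. Cytopathicity was scored when it reached completion in untreated, virus-infected control cultures.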

[3] = Cytotoxicity against human HeLa cells assessed as minimum compound concentration required to causes microscopically detectable alteration of normal cell morphology; type: cell-based
How it was run: (§4)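 Confluent, non-proliferating cell cultures were exposed to the compounds. The endpoint was the minimum concentration producing a microscopically detectable alteration of normal cell morphology.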

[4] = system: Influenza A virus; assay: Antiviral activity against Influenza A virus H3N2 infected in MDCK cells assessed as inhibition of virus-induced cytopathogenicity after 4 days by colorimetric formazan-based MTS assay; type: functional, organism-based; conditions: 96 h
[5] = system: Vesicular stomatitis virus; assay: Antiviral activity against Vesicular stomatitis virus infected in HeLa cells assessed as inhibition of virus-induced cytopathogenicity after 4 days; type: functional, organism-based; conditions: 96 h
How it was run: (§5)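 Confluent HEL or HeLa monolayers infected with 100 CCID50 of virus in the presence of varying compound concentrations.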

[6] = system: Coxsackievirus B4; assay: Antiviral activity against Coxsackie virus B4 infected in human HeLa cells assessed as inhibition of virus-induced cytopathogenicity after 4 days; type: functional, organism-based; conditions: Enterovirus B, 96 h; how it was run: as §3
[7] = Cytotoxicity against african green monkey Vero cells assessed as minimum compound concentration required to causes microscopically detectable alteration of normal cell morphology; type: cell-based; conditions: chlorocebus sabaeus; how it was run: as §4
[8] = system: Human respirovirus 3; assay: Antiviral activity against Parainfluenza-3 virus infected in african green monkey Vero cells assessed as inhibition of virus-induced cytopathogenicity after 4 days; type: functional, organism-based; conditions: Human respirovirus 3, Vero, 96 h; how it was run: as §3
[9] = system: Influenza A virus; assay: Antiviral activity against Influenza A virus H1N1 infected in MDCK cells assessed as inhibition of virus-induced cytopathogenicity after 4 days by colorimetric formazan-based MTS assay; type: functional, organism-based; conditions: 96 h
[10] = Cytotoxicity against MDCK cells assessed as minimum compound concentration required to causes microscopically detectable alteration of normal cell morphology; type: cell-based, Canis lupus familiaris; conditions: dog; how it was run: as §4
[11] = system: Sindbis virus; assay: Antiviral activity against Sindbis virus infected in african green monkey Vero cells assessed as inhibition of virus-induced cytopathogenicity after 4 days; type: functional, organism-based; conditions: 96 h; how it was run: as §3
[12] = system: Influenza B virus; assay: Antiviral activity against Influenza B virus infected in MDCK cells assessed as reduction visual scoring of virus-induced cytopathogenicity after 4 days; type: functional, organism-based; conditions: 96 h
How it was run: (§6)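 MDCK monolayers infected with 100 CCID50 of influenza A (H1N1 or H3N2) or influenza B, with varying compound concentrations. Cytopathicity read when untreated infected controls reached complete CPE.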

[13] = Inhibition of beta-hematin formation assessed as Ferriprotoporphyrin IX biomineralisation after 24 hrs; type: functional
How it was run: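 Hemin (0.5 mg/ml in DMSO) was mixed with 0.5 M sodium acetate pH 4.4 and compound, then incubated for 24 h at 37 °C. The pellet was washed with DMSO to remove unreacted hemin and dissolved in 0.1 N NaOH, with A405 read. Percent inhibition was taken versus solvent control, and IC50 by curve fitting.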

[14] = system: MDCK; assay: as §1; design: species or system Canis lupus familiaris; conditions: dog, mdck; how it was run: as §2
[15] = system: Coxsackievirus B4; assay: Antiviral activity against Coxsackie virus B4 infected in african green monkey Vero cells assessed as inhibition of virus-induced cytopathogenicity after 4 days; type: functional, organism-based; conditions: Enterovirus B, 96 h; how it was run: as §3
[16] = system: Influenza B virus; assay: Antiviral activity against Influenza B virus infected in MDCK cells assessed as inhibition of virus-induced cytopathogenicity after 4 days by colorimetric formazan-based MTS assay; type: functional, organism-based; conditions: 96 h
[17] = system: Human alphaherpesvirus 1; assay: Antiviral activity against thymidine kinase-deficient acyclovir-resistant HSV1 KOS infected in HEL cells assessed as inhibition of virus-induced cytopathogenicity after 4 days; type: functional, organism-based; conditions: Human alphaherpesvirus 1, KOS, 96 h; how it was run: as §5
[18] = system: Influenza A virus; assay: Antiviral activity against Influenza A virus H3N2 infected in MDCK cells assessed as reduction visual scoring of virus-induced cytopathogenicity after 4 days; type: functional, organism-based; conditions: 96 h; how it was run: as §6
[19] = system: Vesicular stomatitis virus; assay: Antiviral activity against Vesicular stomatitis virus infected in HEL cells assessed as inhibition of virus-induced cytopathogenicity after 4 days; type: functional, organism-based; conditions: 96 h; how it was run: as §5
[20] = Cytotoxicity against cat CRFK cells assessed as cell viability by colorimetric formazan-based MTS assay; design: species or system Felis catus; conditions: crfk
[21] = system: Human immunodeficiency virus 2; assay: Antiviral activity against HIV2 infected in human CEM cells assessed as inhibition of virus-induced cytopathic effect after 4 days; type: functional, organism-based; conditions: Human immunodeficiency virus 2, CCRF-CEM, 96 h
How it was run: (§7)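 CEM T-lymphocytes (~3 × 10^5 cells/ml) were infected with HIV-1 IIIB or HIV-2 ROD at ~100 CCID50, then immediately plated with a range of compound concentrations. Giant cell formation was scored microscopically after 4 days at 37 °C. Cytostatic activity was tested in parallel in uninfected CEM cells.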

[22] = Inhibition of beta-hematin formation assessed as Ferriprotoporphyrin IX biomineralisation at 1 mg/ml after 24 hrs; type: functional
How it was run: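 Hemin chloride (0.5 mg/ml in DMSO) mixed with 0.5 M sodium acetate buffer pH 4.4 and drug or solvent control, incubated 37 °C for 24 h. Pellet washed with DMSO to remove unreacted hemin, dissolved in 0.1 N NaOH, absorbance read at 405 nm; percent inhibition relative to control. Highest concentration tested 1 mg/ml.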

[23] = system: Felid alphaherpesvirus 1; assay: Antiviral activity against Feline herpesvirus infected in cat CRFK cells assessed as inhibition of virus-induced cytopathic effect after 4 days by colorimetric formazan-based MTS assay; type: functional, organism-based; conditions: Felid alphaherpesvirus 1, CRFK, 96 h
[24] = system: Punta Toro virus; assay: Antiviral activity against Punta Toro virus infected in african green monkey Vero cells assessed as inhibition of virus-induced cytopathogenicity after 4 days; type: functional, organism-based; conditions: 96 h; how it was run: as §3
[25] = system: Human immunodeficiency virus 1; assay: Antiviral activity against HIV1 infected in human CEM cells assessed as inhibition of virus-induced cytopathic effect after 4 days; type: functional, organism-based; conditions: Human immunodeficiency virus 1, CCRF-CEM, 96 h; how it was run: as §7
[26] = system: Plasmodium falciparum; assay: Antiplasmodial activity chloroquine-sensitive Plasmodium falciparum 3D7 infected in human A+ erythrocytes assessed as inhibition of [3H]-hypoxanthine incorporation after 24 hrs by scintillation counting; type: functional, organism-based
[27] = system: HeLa; assay: Cytotoxicity against human HeLa cells assessed as cell viability by colorimetric formazan-based MTS assay
[28] = system: Influenza A virus; assay: Antiviral activity against Influenza A virus H1N1 infected in MDCK cells assessed as reduction visual scoring of virus-induced cytopathogenicity after 4 days; type: functional, organism-based; conditions: 96 h; how it was run: as §6
[29] = system: Human alphaherpesvirus 1; assay: Antiviral activity against HSV1 KOS infected in HEL cells assessed as inhibition of virus-induced cytopathogenicity after 4 days; type: functional, organism-based; conditions: Human alphaherpesvirus 1, KOS, 96 h; how it was run: as §5
[30] = Cytotoxicity against human HEL cells assessed as minimum compound concentration required to causes microscopically detectable alteration of normal cell morphology; type: cell-based; how it was run: as §4
[31] = system: Mammalian orthoreovirus 1; assay: Antiviral activity against Reovirus-1 infected in african green monkey Vero cells assessed as inhibition of virus-induced cytopathogenicity after 4 days; type: functional, organism-based; conditions: Mammalian orthoreovirus 1, Vero, 96 h; how it was run: as §3
[32] = system: Plasmodium falciparum; assay: Resistant factor, ratio of IC50 for chloroquine-resistant Plasmodium falciparum K1 to IC50 for chloroquine-sensitive Plasmodium falciparum 3D7; type: functional
How it was run: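 Resistance factor computed as IC50 against K1 divided by IC50 against 3D7, both from the [3H]hypoxanthine incorporation assay.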

[33] = system: Human alphaherpesvirus 3; assay: Antiviral activity against thymidine kinase-deficient […] infected in HEL cells assessed as reduction of virus plaque formation after 4 days; type: functional, organism-based; conditions: Human alphaherpesvirus 3, 07-1, HEL, 96 h
[34] = system: Human betaherpesvirus 5; assay: Antiviral activity against Human cytomegalovirus Davis infected in HEL cells assessed as inhibition of virus plaque formation after 4 days; type: functional, organism-based; conditions: Human betaherpesvirus 5, Davis, 96 h
[35] = system: Human betaherpesvirus 5; assay: Antiviral activity against Cytomegalovirus AD-169 infected in HEL cells assessed as inhibition of virus plaque formation after 4 days; type: functional, organism-based; conditions: Human betaherpesvirus 5, AD169, HEL, 96 h
[36] = system: Plasmodium falciparum; assay: Antiplasmodial activity chloroquine-resistant Plasmodium falciparum K1 infected in human A+ erythrocytes assessed as inhibition of [3H]-hypoxanthine incorporation after 24 hrs by scintillation counting; type: functional, organism-based
[37] = system: Human alphaherpesvirus 2; assay: Antiviral activity against HSV2 G infected in HEL cells assessed as inhibition of virus-induced cytopathogenicity after 4 days; type: functional, organism-based; conditions: Human alphaherpesvirus 2, strain G, 96 h; how it was run: as §3
[38] = system: Feline infectious peritonitis virus; assay: Antiviral activity against FIPV infected in cat CRFK cells assessed as inhibition of virus-induced cytopathic effect after 4 days by colorimetric formazan-based MTS assay; type: functional, cell-based; conditions: Alphacoronavirus 1, CRFK, 96 h
[39] = Selectivity index, ratio of CC50 for MDCK cells to IC50 for chloroquine-resistant Plasmodium falciparum K1; type: functional
How it was run: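 Selectivity index computed as MTS-based CC50 on MDCK cells divided by IC50 against P. falciparum K1.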

[40] = system: Human alphaherpesvirus 3; assay: Antiviral activity against […] expressing thymidine kinase infected in HEL cells assessed as reduction of virus plaque formation after 4 days; type: functional, cell-based; conditions: Human alphaherpesvirus 3, strain Oka vaccine, 96 h

Compound: NC(=O)c1ncn([C@@H]2O[C@H](CO)[C@@H](O)[C@H]2O)n1 [RIBAVIRIN]
- CC50 [1]: > 100 µM
- EC50 [2]: > 250 µM
- MCC [3]: > 250 µM
- EC50 [4]: 5.6 µM
- EC50 [5]: > 250 µM
- EC50 [6]: > 250 µM
- MCC [7]: > 250 µM
- EC50 [8]: 29 µM
- EC50 [9]: 6.7 µM
- MCC [10]: > 100000 nM
- EC50 [11]: > 250 µM
- EC50 [12]: 7 µM

Compound: CCN(CC)CCCC(C)Nc1ccnc2cc(Cl)ccc12 (configuration not stated) [CHLOROQUINE]
- IC50 [13]: 18 µM

Compound: C=C[C@H]1CN2CC[C@H]1C[C@H]2[C@H](O)c1ccnc2ccc(OC)cc12 [QUININE]
- IC50 [13]: 324 µM

Compound: CCOC(=O)c1c(C)nc(NCCNc2ccnc3cc(Cl)ccc23)nc1-c1ccccc1
- CC50 [14]: 1.4 µM
- EC50 [2]: > 4 µM
- EC50 [15]: > 4 µM
- EC50 [16]: > 0.16 µM
- EC50 [17]: > 4 µM
- EC50 [18]: > 0.16 µM
- EC50 [19]: > 4 µM
- CC50 [20]: 7.3 µM
- MCC [3]: 20 µM
- EC50 [21]: > 2 µM
- inhibition [22]: 96%
- EC50 [4]: > 0.16 µM
- EC50 [23]: > 4 µM
- EC50 [24]: > 4 µM
- EC50 [25]: > 2 µM
- IC50 [26]: 0.0217 µM
- EC50 [5]: > 4 µM
- CC50 [27]: 7.9 µM
- EC50 [28]: > 0.16 µM
- EC50 [29]: > 4 µM
- EC50 [6]: > 4 µM
- MCC [7]: 20 µM
- MCC [30]: 20 µM
- EC50 [31]: > 4 µM
- EC50 [8]: > 4 µM
- Ratio IC50 [32]: 6.43
- EC50 [33]: > 20 µM
- EC50 [34]: > 4 µM
- EC50 [35]: > 4 µM
- IC50 [36]: 0.139 µM
- EC50 [37]: > 4 µM
- EC50 [9]: > 0.16 µM
- EC50 [38]: > 4 µM
- Ratio CC50/IC50 [39]: 10.04
- MCC [10]: 800 nM
- EC50 [40]: > 4 µM
- EC50 [11]: > 4 µM
- EC50 [12]: > 0.16 µM
